Data set [1] in a line: folding enthalpy; higher = less favourable; fluorescence melt of hairpins on a sequencing array, two-state fit. Conditions: sodium 0.088 M. The essentials:
(§1)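 Cy3 signals were normalised both to pre-quench Cy3 and to control constructs. They came from library hairpins carrying annealed Cy3 and quencher oligos on a sequenced MiSeq flow cell, imaged in 50 mM Na-HEPES pH 8.0, 25 mM NaCl, in 2.5 °C steps up to 60 °C. Bootstrapped two-state fits gave melting temperature and folding enthalpy, and four replicates were combined by inverse variance. Fitted temperatures were then raised by 9.35 °C to match UV melts.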

Data set [2] is described as follows: melting temperature; fluorescence melt of hairpins on a sequencing array, two-state fit, raised by 9.35 °C to match UV melts. The note with it: sodium 0.088 M. The essentials: as §1

For GGCTCCGAAAGGAAGGCC ((((((....)))..))), the folding enthalpy in data set [1] is -29.7 kcal/mol. Moreover, in data set [2], the Tm was 52.6 °C.

For the sequence GGCTCCGAAAGGACGCC ((((((....))).))), in data set [1], the folding enthalpy is -29.1 kcal/mol. The Tm in data set [2] was 59.9 °C.

Regarding GGCTCCGCGAAAGCGGCC (((..(((....)))))), the folding enthalpy in data set [1] is -8.55 kcal/mol. For the same sequence, the Tm in data set [2] was found to be 41.4 °C.

For GGCTCGCCGAAAGGCGCC (((..(((....)))))), the folding enthalpy in data set [1] is -6.98 kcal/mol. Also, the Tm in data set [2] amounted to 35.7 °C.

As for GGCTCGGGAAACCGAACC ((.((((....)))).)), the folding enthalpy in data set [1] was -29.7 kcal/mol. In data set [2], the Tm stood at 48.8 °C.

Turning to GGCTCTACGAAAGTAGCC (((..(((....)))))), the folding enthalpy in data set [1] was -17.1 kcal/mol. Moreover, in data set [2], the Tm is 40.1 °C.

As for GGCTCTCCGAAAGGAGCC (((..(((....)))))), the folding enthalpy in data set [1] is -15 kcal/mol. The Tm in data set [2] stood at 49 °C.

Regarding GGCTCTGGAAACAAAGCC ((((.((....)).)))), in data set [1], the folding enthalpy was -29.9 kcal/mol. For the same sequence, the Tm in data set [2] was found to be 38 °C.

On to GGCTGACCGAAAGGTGCC (((..(((....)))))), for which the folding enthalpy in data set [1] is -24.7 kcal/mol. Also, the Tm in data set [2] was 52.4 °C.

For the sequence GGCTGACGAAAGTCGCC (((.(((....)))))), the folding enthalpy in data set [1] was -28.9 kcal/mol. In data set [2], the Tm was 59.6 °C.

Take GGCTGAGGAAACTCGGTC (.(.(((....))).).): the folding enthalpy in data set [1] is -25 kcal/mol. Further, the Tm in data set [2] came to 40.8 °C.

Turning to GGCTGCACGAAAGTGGCC (((..(((....)))))), the folding enthalpy in data set [1] was -20 kcal/mol. Moreover, the Tm in data set [2] is 49 °C.

As for GGCTGCCGAAAGGCGCC (((.(((....)))))), the folding enthalpy in data set [1] is -18.9 kcal/mol. In addition, in data set [2], the Tm worked out at 68.3 °C.

On to GGCTGCGAAAGCATAGCC ((((((....)))..))), for which the folding enthalpy in data set [1] was -35.5 kcal/mol. Moreover, the Tm in data set [2] amounted to 57.1 °C.

On to GGCTGCGCGAAAGCGGCC (((..(((....)))))), for which the folding enthalpy in data set [1] was -19.2 kcal/mol. The Tm in data set [2] turned out to be 60.3 °C.

Regarding GGCTGCTCGAAAGAGGCC (((..(((....)))))), the folding enthalpy in data set [1] was -19.7 kcal/mol. Further, in data set [2], the Tm is 43.8 °C.

Turning to GGCTGGAAACAGCC (((((....))))), the folding enthalpy in data set [1] was -30.9 kcal/mol. In data set [2], the Tm came to 67.5 °C.

As for GGCTGGGGAAACCCAACC ((.((((....)))).)), the folding enthalpy in data set [1] was -27 kcal/mol. For the same sequence, the Tm in data set [2] came out at 45.8 °C.

Regarding GGCTGGGGAAACCTGGCC (((..((....))..))), the folding enthalpy in data set [1] was -30.6 kcal/mol. Further, the Tm in data set [2] worked out at 51.7 °C.

On to GGCTGTACGAAAGTAGCC (((..(((....)))))), for which the folding enthalpy in data set [1] is -27.5 kcal/mol. In addition, the Tm in data set [2] worked out at 51.1 °C.

On to GGCTGTGGAAACACGGCC (((.(((....))).))), for which the folding enthalpy in data set [1] is -46.6 kcal/mol. The Tm in data set [2] was determined as 60.8 °C.

As for GGCTTACGAAAGTAGGCC (((.(((....))).))), the folding enthalpy in data set [1] is -43.6 kcal/mol. Also, the Tm in data set [2] was 60.1 °C.

Take GGCTTAGGAAACTAGGCC (((.(((....))).))): the folding enthalpy in data set [1] is -31.3 kcal/mol. In addition, the Tm in data set [2] stood at 48.7 °C.

Turning to GGCTTCGAAAGAAAAGCC ((((((....)))..))), the folding enthalpy in data set [1] was -28 kcal/mol. The Tm in data set [2] worked out at 46.6 °C.

On to GGCTTCGAAAGAAATGCC ((((((....)))..))), for which, in data set [1], the folding enthalpy was -25.3 kcal/mol. For the same sequence, in data set [2], the Tm was found to be 38.5 °C.

GGCTTCGAAAGAATCGCC ((((((....)))..))): the folding enthalpy in data set [1] is -27.7 kcal/mol. The Tm in data set [2] came out at 35.8 °C.

Regarding GGCTTCGAAAGAATGGCC ((((((....)))..))), the folding enthalpy in data set [1] is -25.2 kcal/mol. In addition, the Tm in data set [2] was 42.2 °C.

In the case of GGCTTCGGAAACGGAGCC ((((.((....)).)))), in data set [1], the folding enthalpy is -42.2 kcal/mol. Moreover, the Tm in data set [2] was found to be 59.1 °C.

Take GGCTTGACGAAAGTCGCC (((..(((....)))))): in data set [1], the folding enthalpy is -14.5 kcal/mol. Moreover, the Tm in data set [2] turned out to be 55.2 °C.

GGCTTGGGAAACCAGGTC (.(.(((....))).).): the folding enthalpy in data set [1] is -23.2 kcal/mol. For the same sequence, the Tm in data set [2] came to 37 °C.

Turning to GGCTTGTCGAAAGACGCC (((..(((....)))))), in data set [1], the folding enthalpy is -18.5 kcal/mol. The Tm in data set [2] was determined as 49.9 °C.

On to GGCTTTCGAAAGAACGCC (((.(((....))).))), for which the folding enthalpy in data set [1] was -39.3 kcal/mol. In addition, the Tm in data set [2] came to 50.2 °C.

On to GGCTTTGGAAACAAGGTC (.(.(((....))).).), for which the folding enthalpy in data set [1] was -13.9 kcal/mol. Moreover, in data set [2], the Tm was found to be 32.2 °C.

As for GGCTTTGGAAACAGAGTC (.((.((....)).)).), in data set [1], the folding enthalpy was -10.1 kcal/mol. Besides, in data set [2], the Tm stood at 29.3 °C.

Regarding GGGAAAACGAAAGTTCCC (((..(((....)))))), the folding enthalpy in data set [1] was -27.1 kcal/mol. For the same sequence, the Tm in data set [2] stood at 43.5 °C.

GGGAAACGAAAGTTCCC (((.(((....)))))): the folding enthalpy in data set [1] is -28 kcal/mol. The Tm in data set [2] was determined as 53.4 °C.

As for GGGAAAGCGAAAGCTCCC (((..(((....)))))), the folding enthalpy in data set [1] is -20.9 kcal/mol. For the same sequence, in data set [2], the Tm amounted to 51.8 °C.

(Values after the array DNA melting data of Ke et al. (doi:10.1101/2024.01.08.574731).)
